Sampled rows, rich in hits. Any-hit rate of the full collection: about 2.1%.
INS promoter inh – TRM-6 insulin promoter activity inhibition; TRM-6 cells (human fetal islet line), insulin promoter-eGFP reporter, imaging; reporter expression induced with tamoxifen; inhibition, % at 2 µM; actives 0.9% (n = 130,000);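 active = inhibition above the mean plus 3 SD, with well images judged a real hit on visual review, cut at about 60% in these data, passing the limit was not always enough; inconclusive = inhibition over the cutoff but images rejected on review; inactive = inhibition not above the cutoff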
Autophagy mod – alters autophagy in cells; MEF GFP-LC3 puncta imaging; test concentration mostly 10 µM; calls only at 10 µM (by protocol); actives 0.98% (n = 190,000); AID 463193;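 active = percentage of spot-positive cells more than 3 SD above its plate mean, without a fluorescence outlier flag or 80% toxicity; inconclusive = no clear call, values can overlap the other calls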;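 also: spot-positive cell cutoff set from DMSO-treated cells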
Ins promoter up – MIN6 insulin promoter up-regulation; MIN6 insulin promoter-GFP reporter, high-content imaging; hits give high values; z-score at 5 µM; actives 0.3% (n = 190,000); AID 1625;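 active = z-score above 3 at 5 µM with at least 500 cells counted in the well; inconclusive = wells under 500 cells, flagged as cytotoxic or low count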
Dynein transport – blocks dynein driven cargo transport along microtubules; AID 1381; 3617.4 mouse cells, GR-EGFP nuclear translocation imaging; test concentration mostly 20 µM; stimulated with dexamethasone, 1 µM; hits give low values; z-score, hits read low; actives 0.47% (n = 220,000);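 active = plate z-score of nuclear minus cytoplasmic receptor signal below a set negative limit, without overly bright fluorescence or cell loss, cut at about -3.5 in these data, passing the limit was not always enough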;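 also: z-score of nuclear minus cytoplasmic ring GR-EGFP intensity difference per well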
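Schedule: 48 h induction, then 1 h compound, then 30 min agonist, 37 °C. Buffer or medium: tetracycline-free induction medium containing charcoal-stripped FBS. Reagent: 1.0 µM final dexamethasone stimulus. Evaluation: nuclear versus cytoplasmic GR-EGFP signal, averaged per well. Signal: high-content fluorescence imaging after fixation.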
PERK inhibitor – human PERK inhibition, primary cell-based screen; Q9NZJ5; CHO PERK-DD fusion, SEAP luminescence translation reporter; inhibition, % at 5.6 µM; actives 0.17% (n = 220,000);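 active = inhibition above the mean inhibition of all tested compounds plus 3 SD, set separately per screening campaign, cut at about 2.9% in these data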;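 also: PERK kinase domain activated by AP20187 dimerizer at 100 nM; 0% = DMSO with dimerizer and 100% = rapamycin at 8.4 µM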
Target sequence (Q9NZJ5 whole entry, looked up, the tested form may be a part): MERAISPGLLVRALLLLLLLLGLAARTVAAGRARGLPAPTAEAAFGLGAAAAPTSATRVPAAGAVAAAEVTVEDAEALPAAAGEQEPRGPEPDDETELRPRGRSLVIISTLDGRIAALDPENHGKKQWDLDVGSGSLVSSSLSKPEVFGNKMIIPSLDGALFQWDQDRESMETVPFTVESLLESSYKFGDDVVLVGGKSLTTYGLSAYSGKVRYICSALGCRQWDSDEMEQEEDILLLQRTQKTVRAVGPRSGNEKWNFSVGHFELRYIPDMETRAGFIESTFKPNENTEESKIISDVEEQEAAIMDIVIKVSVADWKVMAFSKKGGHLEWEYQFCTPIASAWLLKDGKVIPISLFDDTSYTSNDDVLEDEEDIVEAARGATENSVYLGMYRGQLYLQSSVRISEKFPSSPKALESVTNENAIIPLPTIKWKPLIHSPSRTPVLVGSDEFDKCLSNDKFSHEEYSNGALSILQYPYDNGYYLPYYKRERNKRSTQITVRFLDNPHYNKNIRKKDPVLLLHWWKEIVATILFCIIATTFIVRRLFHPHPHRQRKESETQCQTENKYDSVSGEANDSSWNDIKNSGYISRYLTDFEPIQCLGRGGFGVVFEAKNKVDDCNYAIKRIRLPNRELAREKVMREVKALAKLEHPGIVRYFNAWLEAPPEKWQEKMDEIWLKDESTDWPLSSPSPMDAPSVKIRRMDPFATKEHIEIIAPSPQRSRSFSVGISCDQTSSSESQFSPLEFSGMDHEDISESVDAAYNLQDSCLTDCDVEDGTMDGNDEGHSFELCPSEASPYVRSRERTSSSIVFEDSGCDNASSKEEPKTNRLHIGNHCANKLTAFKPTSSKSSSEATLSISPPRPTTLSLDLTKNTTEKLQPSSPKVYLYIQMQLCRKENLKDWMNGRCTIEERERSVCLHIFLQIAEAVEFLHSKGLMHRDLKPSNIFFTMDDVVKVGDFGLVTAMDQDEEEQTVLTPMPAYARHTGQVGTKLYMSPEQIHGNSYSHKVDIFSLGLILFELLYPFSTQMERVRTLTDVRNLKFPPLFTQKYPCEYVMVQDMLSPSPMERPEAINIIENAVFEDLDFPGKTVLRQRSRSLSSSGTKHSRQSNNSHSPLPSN
Dynein inh conf – dynein cargo transport inhibition, confirmation. AID 463116. 3617.4 GR-EGFP nuclear translocation imaging, dexamethasone-induced. shares compounds with Dynein transport. actives 69% (n = 1,000). calls only at 20 µM;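 active = inhibition of receptor movement into the nucleus at or above a set limit in both runs, with normal cell brightness and cell count; inconclusive = limit reached in only one run, brightness and count normal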;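 also: dexamethasone at 1 µM final in well for 30 min; nuclear minus cytoplasmic GR-EGFP mean intensity difference in channel 2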
Active calls of the source: *; i = inactive; ? = inconclusive; . = no result shown; + = active, no number.

SMILES	INS promoter inh	Autophagy mod	Ins promoter up	Dynein transport	PERK inhibitor	Dynein inh conf
COc1cc(CC(=O)Nc2ccc(S(=O)(=O)N(C)C)cc2)cc(OC)c1OC	.	i	-0.69	-0.449	0.7	.
O=c1oc2c(-c3cccc(F)c3)cc(O)cc2s1	21.4	i	0.38	-0.475	1.5	.
N#Cc1ccc(/C=C/C(=O)c2cccnc2)cc1	.	i	-0.53	-5.05*	1.1	+
Cc1ccc2nc(/C(C#N)=C\c3ccc(N4CCOCC4)o3)[nH]c2c1	-455.6	?	.	-6.65	0.3	+
Cc1ccc(NCc2ccc(O)c3ncccc23)cc1	28.6	i	1.34	-0.29	1.7	.
O=C(COC(=O)C1CCN(/C=C/C(=O)C(F)(F)F)CC1)Nc1cccc(F)c1	23.1	i	0.73	1.41	1.1	.
COc1cc(/C=C2\SC(=O)NC2=O)ccc1Oc1ccc([N+](=O)[O-])cc1[N+](=O)[O-]	.	i	-0.06	-3.79*	2.0	?
CCOC(=O)c1cn(-c2c(Cl)cccc2Cl)c2cc(Cl)c([N+](=O)[O-])cc2c1=O	21.4	i	-0.66	-4.4*	-0.6	+
CC(=O)OCC1=C(C(=O)O)N2C(=O)C(NC(=O)CCn3nc(C(F)(F)F)c(Br)c3C3CC3)C2SC1 (stereo not given)	.	i	0.45	-0.549	1.3	.
CC1=NOC(=O)/C1=C\c1ccc(-c2ccc(Br)cc2)o1	25.0	i	.	-4.13*	0.6	?
Cc1[nH]n(-c2ncc(-c3ccc(Cl)cc3)s2)c(=O)c1C(c1ccc(Cl)cc1)C(C#N)C#N (stereo not given)	-13.9	i	0.79	-3.55*	1.2	+
Cc1c(-c2ccc(O)cc2)nc2nc(-c3ccccc3)c(-c3ccccc3)nn12	.	.	.	-5.28	0.2	+
O=C(c1ccc(-c2ccccc2)cc1)N1CCN(c2ccccn2)CC1	-20.0	i	0.54	-0.462	0.3	.
Cc1cc(C(=O)CCl)c(C)n1-c1ccon1	82.3*	i	-0.66	-5.55*	-0.1	+
O=C(CSc1nnnn1-c1cccnc1)NCc1cccs1	0.0	i	-0.16	0.288	0.2	.
CN(Cc1cnccn1)Cc1ccccc1OCC(O)CN1CCc2ccccc2C1 (stereo not given)	.	i	2.03	1.14	-0.5	.
CC(C)Cn1c([N+](=O)[O-])nc2c1c(=O)[nH]c(=O)n2C	.	.	.	-7.26*	0.0	+
Cc1ccc(C2=NOC(=O)/C2=C\c2ccc(C)o2)cc1	.	.	0.22	-5.65*	1.1	+
COc1ccc(-c2[nH]c(-c3ccccc3)nc2SCC(=O)NCc2ccco2)cc1OC	.	i	-0.54	0.587	-1.0	.
Cn1cc([N+](=O)[O-])c(C(=O)Nc2cc(Oc3ccccc3)cc([N+](=O)[O-])c2)n1	53.3	i	-0.36	-3.86*	-0.8	+
Cc1ccc(C(=O)ON=C2CCN(S(=O)(=O)c3ccccc3)CC2)cc1	33.3	i	.	2.22	1.2	.
O=C(COC(=O)c1ccc([N+](=O)[O-])s1)Nc1ncc(C(F)(F)F)cc1Cl	.	i	0.74	-0.0849	0.7	.
N#Cc1c(NC(=O)c2ccccc2)sc2c1CCCCC2	-253.5	i	.	-2.09	-0.8	.
CCC(C)(C)n1nnnc1C(c1ccc2ncccc2c1)N1CCN2CCCC2C1 (stereo not given)	5.7	i	0.92	-0.0459	-0.5	.
O=S(=O)(c1ccccc1)c1ncc(C(F)(F)F)cc1Cl	50.0	i	1.99	-6.39*	0.7	+
SMILES	INS promoter inh	Autophagy mod	Ins promoter up	Dynein transport	PERK inhibitor	Dynein inh conf
O=C(O)CCN1C(=O)/C(=C\c2ccc(-c3nc4ccccc4s3)o2)SC1=S	10.8	i	.	-3.96	0.2	i
Cc1cc(C)c(S(=O)(=O)N2CCCCC2)c(C)c1N(C)S(=O)(=O)c1ccc(Cl)cc1	.	i	0.01	0.048	0.9	.
Cc1cc(C(=O)CCl)c(C)n1Cc1ccco1	.	i	.	-6.01*	1.0	+
COC(=O)c1ccc(C(=O)OC)c(NC(=O)CSCc2ccc(Cl)cc2)c1	3.5	i	-0.88	-0.27	1.3	.
O=C(COC(=O)c1ccc(S(=O)(=O)N2CCCC2)cc1)NCc1cccs1	37.1	i	0.84	1.63	0.4	.
C=CS(=O)(=O)c1sc(Cl)c(N2CCOCC2)c1[N+](=O)[O-]	.	i	0.25	-4.33*	-0.2	+
O=C1CC(C(=O)Nc2ccccc2)S/C(=N\NC(=O)c2ccccc2Cl)N1 (stereo not given)	-10.0	i	.	-0.0749	-0.6	.
O=C(/C=C/c1cccnc1)/C=C/c1cccnc1	.	.	?	-6.44*	-0.8	+
COc1ccc(-n2nc(C#N)c(Cl)cc2=O)cc1	-3.7	i	?	-5.86*	0.5	+
O=C(/C=C/c1ccc(Cl)cc1)c1cccnc1	44.8	i	0.14	-5.09*	1.3	+
N#Cc1ccc(CSc2nnc(-c3ccccc3)n2Cc2ccco2)cc1	-38.2	i	0.11	-0.59	-0.3	.
Cc1ccc(-n2nnnc2Sc2ccc(S(=O)(=O)NCCN(C)C)cc2[N+](=O)[O-])cc1	-7.7	i	?	-3.95*	-0.8	+
CC(c1ccccc1)N1CCN(C(=O)CCl)CC1 (stereo not given)	.	i	-0.44	-4.94*	0.9	i
CCOC(=O)c1c(-c2ccccc2)csc1NC(=O)/C(C#N)=C/c1ccc(O)c(OC)c1	.	+	1.34	-4.75*	-0.5	+
CCC1(C)CC2(CCCN(CCC(=O)c3ccccc3)C2)CCO1 (stereo not given)	.	i	1.11	-3.75*	0.2	i
COCC(=O)Nc1nc(-c2ccc([N+](=O)[O-])cc2)cs1	15.8	i	-0.18	-0.632	-0.2	.
N#Cc1nccnc1S(=O)(=O)c1cccs1	.	.	-0.23	-5.59*	-1.1	+
COc1ccc(-c2nnn(CCC(=O)O)n2)cc1	-31.4	i	0.45	-0.845	0.5	.
CCOCCc1nnc(NC(=O)Cc2c(F)cccc2Cl)s1	-15.0	i	.	0.31	0.7	.
COc1cc2c(cc1OC)C(SC)=NC1(CCCC1)C2	.	i	-0.09	-3.56*	0.5	+
CCCCc1[nH]nc2c1C1(C(=O)N(CC)c3ccccc31)C(C#N)=C(N)O2 (stereo not given)	.	i	0.09	0.738	0.7	.
CN(C(=O)COc1cc(=O)n(C)c2ccccc12)c1ccc(Cl)cc1	.	i	1.05	-0.422	0.6	.
Cc1cccc(OCCN2C(=O)c3ccccc3C2=O)c1	-17.6	i	0.66	-0.549	0.2	.
Cc1cc(C)c2nc(NC(=O)[C@@H](NC(=O)c3cccc(S(=O)(=O)N4CCOCC4)c3)C(C)C)sc2c1	11.7	i	-0.49	-0.556	-0.5	.
C=CCNCCCOc1ccc(Cl)cc1C(C)(C)C	.	i	-0.09	-6.67*	-0.6	i
Cc1ccc2oc(=O)c3cc(C(=O)N4CCN(C(=O)c5ccco5)CC4)sc3c2c1	.	i	-0.07	-1.1	1.1	.
O=C(/C=C/c1ccccc1Cl)c1cccnc1	-22.2	i	0.89	-4.21*	0.5	+
COc1ccc(C(=O)NC=C2C(=O)OC(C)(C)OC2=O)cc1	0.0	i	0.19	-0.248	0.8	.

High-throughput results as filed in PubChem.
